Experimental findings from ChEMBL document CHEMBL2439990, “Serendipity in drug-discovery: a new series of 2-(benzyloxy)benzamides as TRPM8 antagonists” (Bioorg Med Chem Lett, 2013) are described below.

One may read the logD as the decadic logarithm of the distribution of all forms, ionised or not, between an organic phase and buffer at a given pH. Usually pIC50 stands for the negative decadic logarithm of the IC50, by convention in mol/L. The term pEC50 denotes the EC50 on a negative log10 scale, so that one unit is a factor of ten. One may read the inhibition as the relative decrease from the control value, in per cent.

pEC50, pIC50: −log10 of the molar value.

Series [1] can be described thus: Apparent intrinsic clearance in human liver microsomes. Type of series: ADME, Microsome. The note with it: read-out: CLH(app).
Series [2] is described as follows: Lipophilicity, log D of the compound at pH 7.4. Format: physicochemical. The note with it: buffer.
Series [3] deals with Transient receptor potential cation channel subfamily M member 8 (Homo sapiens, UniProt Q7Z2W7). Kind of series: Inhibition of human TRPM8 (unknown origin) expressed in HEK293 cells assessed as inhibition of WS12-induced Ca2+ elevation by FLIPR assay. Type of series: cell-based. The essentials: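 IC50 values plus modified Kb values computed from the geometric mean of agonist EC50 and slope. At least three independent experiments.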

The species named for another series is Rattus norvegicus. Kind of series: Inhibition of rat calcium channel L-site diltiazem binding site at 10 uM.
A short description of series [4]: Half life in DMSO/aqueous buffer assessed as N-(2-(4-(benzyloxy)-3-methoxybenzylamino)ethyl)thiophene-2-carboxamide formation. Format: physicochemical.

Turning to `NCCN(Cc1cccs1)C(=O)c1ccccc1OCc1ccccc1`, the microsomal CLint in series [1] worked out at 149 µL/min/mg. This compound showed a logD in series [2] of 1.6. For the same compound, in series [3], the pIC50 was 5.91 and the Kb stood at 443 nM.
`CCCCN(C(=O)c1ccccc1OCc1ccccc1)[C@@H]1CCC[C@H](N)C1` (racemic): in series [3], the pIC50 was 5.85 and the Kb stood at 1560 nM.
In the case of `CCN(C(=O)c1cnccc1OCc1ccccc1)[C@@H]1CCC[C@H](N)C1` (racemic), the Kb in series [3] was greater than 2000 nM.
With `CCN(C(=O)c1ccccc1OCC(C)C)[C@@H]1CCC[C@H](N)C1` (racemic), the Kb in series [3] is greater than 2000 nM.
On to `CCCN(C(=O)c1ccccc1OCc1ccccc1)[C@@H]1CCC[C@H](N)C1` (racemic), for which, in series [3], the pIC50 was 5.91 and the Kb was determined as 1430 nM.
For `CCN(C(=O)c1ccccc1Cc1ccccc1)[C@@H]1CCC[C@H](N)C1` (racemic), the Kb in series [3] is greater than 2000 nM.
For the compound `CCN(C(=O)c1ccccc1OCc1ccccc1F)[C@@H]1CCC[C@H](N)C1`, the microsomal CLint in series [1] was less than 8 µL/min/mg. This compound registered a logD in series [2] of 0.7. Moreover, in series [3], the pIC50 was 7.68 and the Kb was determined as 17.8 nM.
As for `CN(C(=O)c1ccccc1OCc1ccccc1)[C@@H]1CCC[C@H](N)C1` (racemic), in series [3], the pIC50 is 5.50 and the Kb was 3670 nM.
Take `O=C(c1ccccc1OCc1ccccc1)N1C[C@H]2CNC[C@H]2C1`: the Kb in series [3] is greater than 10000 nM.
For `N[C@H]1CCC[C@@H](N(C(=O)c2ccccc2OCc2ccccc2)C2CC2)C1` (racemic), in series [3], the pIC50 was 5.70 and the Kb is 2250 nM.
Turning to `CCN(C(=O)c1ccccc1OCc1ccc(Cl)cc1)[C@@H]1CCC[C@H](N)C1`, the microsomal CLint in series [1] was less than 10 µL/min/mg. The logD in series [2] amounted to 1.3. In series [3], the pIC50 is 7.71 and the Kb amounted to 16.1 nM.
Turning to `CCN(C(=O)c1ccccc1OCc1ccc(C#N)cc1)C1CCCC(N)C1` (racemic), in series [3], the pIC50 was 5.17 and the Kb is 4590 nM.
Take `NN1CCN(C(=O)c2ccccc2OCc2ccccc2)CC1`: in series [3], the Kb is greater than 10000 nM.
`COc1ccc(NC(=O)[C@@H]2C[C@H](C)CC[C@H]2C(C)C)cc1` [ACOLTREMON]: the pEC50 in series [3] is 7.40.
In the case of `CCN(C(=O)c1ccccc1OCc1ccc(Cl)cc1)[C@H]1CCC[C@@H](N)C1`, in series [3], the pIC50 was 6.60 and the Kb was found to be 214 nM.
On to `CCN(C(=O)c1ccccc1OCc1ccccc1)C1CCCNC1` (configuration not stated), for which, in series [3], the Kb was 4860 nM.
For `CCN(C(=O)c1ccccc1OCc1ccccc1)[C@@H]1CCC[C@H](N)C1`, the inhibition in the series listed under Rattus norvegicus was determined as 61%. The microsomal CLint in series [1] is less than 8 µL/min/mg. Also, the logD in series [2] was determined as 0.6. For the same compound, in series [3], the pIC50 is 7.12 and the Kb amounted to 56.3 nM.
For `CCN(C(=O)c1ccccc1OCc1ccccc1F)[C@H]1CCC[C@@H](N)C1`, in series [3], the pIC50 is 6.36 and the Kb is 367 nM.
On to `CCN(C(=O)c1ccccc1-c1ccccc1)[C@@H]1CCC[C@H](N)C1` (racemic), for which the Kb in series [3] is greater than 2000 nM.
As for `CCN(C(=O)c1ccccc1OCc1ccccc1C#N)C1CCCC(N)C1` (racemic), in series [3], the pIC50 was 5.73 and the Kb was 1250 nM.
Consider `COc1cc(CN(CCN)C(=O)O[C@@H](C)c2ccccc2)ccc1OCc1ccccc1`, for which the Kb in series [3] amounted to 7.8 nM.
For `CCN(C(=O)c1ccccc1OCc1ccccc1)C1CCNCC1`, in series [3], the Kb is greater than 5000 nM.
In the case of `CCN(C(=O)c1ccccc1OCc1ccccc1)[C@@H]1CC[C@H](N)C1` (racemic), the Kb in series [3] is greater than 5000 nM.
In the case of `CCN(C(=O)c1ccccc1OCc1ccccc1C)[C@@H]1CCC[C@H](N)C1`, in series [3], the pIC50 was 7.82 and the Kb amounted to 12.7 nM.
As to `CCN(C(=O)c1ccccc1OCc1ccccc1)[C@@H]1CCC[C@@H](N)C1` (racemic), the Kb in series [3] is 1400 nM.
Consider `CCN(C(=O)c1ccccc1OCc1ccccc1)[C@H]1CCC[C@@H](N)C1`, for which the Kb in series [3] was determined as 1130 nM.
Same read-out and setting: with `CCN(C(=O)c1ccncc1OCc1ccccc1)[C@@H]1CCC[C@H](N)C1` (racemic) the figure was greater than 2000 nM.
As to `N[C@H]1CCC[C@@H](N(CC2CC2)C(=O)c2ccccc2OCc2ccccc2)C1` (racemic), in series [3], the pIC50 was 6.23 and the Kb is 665 nM.
For `COc1cc(CN(CCN)C(=O)c2cccs2)ccc1OCc1ccccc1`, the t1/2 in series [4] was less than 2 h. In series [3], the Kb turned out to be 8.4 nM.
Consider `CCN(C(=O)c1ccccc1OCc1ccccc1Cl)[C@H]1CCC[C@@H](N)C1`, for which, in series [3], the pIC50 is 7.07 and the Kb was determined as 72 nM.
Take `CCN(C(=O)c1ccccc1OCc1ccccc1)[C@@H]1CCC[C@H](NC(C)=O)C1` (racemic): in series [3], the Kb is greater than 5000 nM.
On to `CCN(C(=O)c1ccccc1OCc1cccc(Cl)c1)C1CCCC(N)C1` (racemic), for which, in series [3], the pIC50 is 7.01 and the Kb is 96.6 nM.
For the compound `CCN(C(=O)c1ccccc1OCc1ccccc1C)[C@H]1CCC[C@@H](N)C1`, in series [3], the pIC50 is 6.54 and the Kb came to 246 nM.
For `CCN(C(=O)c1ccccc1COc1ccccc1)[C@@H]1CCC[C@H](N)C1` (racemic), the Kb in series [3] is 280 nM.
In the case of `NC1CCN(C(=O)c2ccccc2OCc2ccccc2)C1` (configuration not stated), the Kb in series [3] is greater than 10000 nM.
For `CCN(C(=O)c1ccccc1OCc1ccccc1)[C@@H]1CC[C@@H](N)C1` (racemic), in series [3], the Kb is 2600 nM.
As to `CCN(C(=O)c1cccnc1OCc1ccccc1)[C@@H]1CCC[C@H](N)C1` (racemic), the Kb in series [3] was greater than 2000 nM.
On to `CCN(C(=O)c1ccccc1OCc1cccc(C#N)c1)C1CCCC(N)C1` (racemic), for which, in series [3], the pIC50 is 6.31 and the Kb is 491 nM.
As for `O=C(c1ccccc1OCc1ccccc1)N1CCNCC1`, in series [3], the Kb was greater than 10000 nM.
Consider `CCN(C(=O)c1ccccc1OCc1ccccc1Cl)[C@@H]1CCC[C@H](N)C1`, for which, in series [3], the pIC50 was 7.52 and the Kb is 13 nM.
Turning to `CCN(C(=O)c1ccccc1OCc1ccccc1)C1CCNC1` (configuration not stated), the Kb in series [3] was greater than 5000 nM.
In the case of `N[C@H]1CCC[C@@H](N(C(=O)c2ccccc2OCc2ccccc2)C2CCC2)C1` (racemic), in series [3], the pIC50 is 5.87 and the Kb amounted to 794 nM.
On to `O=C1NC(c2cccc([N+](=O)[O-])c2)=CCN1c1ccccc1O` [ICILLIN], for which the pEC50 in series [3] is 6.52.
For the compound `CCN(C(=O)c1ccccc1OCc1ccccc1)C1CCCC(N)C1` (racemic), in series [3], the Kb was less than 100 nM.
Take `CC(C)N(C(=O)c1ccccc1OCc1ccccc1)[C@@H]1CCC[C@H](N)C1` (racemic): in series [3], the pIC50 is 5.06 and the Kb came out at 5130 nM.
Take `CN(C(=O)c1ccccc1OCc1ccccc1)[C@@H]1CCNC1`: the Kb in series [3] is greater than 10000 nM.
